Sampled rows, rich in hits. Any-hit rate of the full collection: about 3.5%.
ERa coact inh = ERα–SRC-1 coactivator interaction inhibitors, primary screen, biochemical, TR-FRET, ERα LBD, estradiol-bound; actives 1.7% (n = 86,000); inhibition, % at 25.6 µM; Estrogen receptor (Homo sapiens), P03372; TR-FRET ER-alpha LBD / SRC-1 peptide; AID 629, 2007; in the data active = inhibition above about 50%;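 also: 0% = receptor plus peptide control and 100% = peptide only without receptor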
Target sequence (P03372 whole entry, looked up, the tested form may be a part): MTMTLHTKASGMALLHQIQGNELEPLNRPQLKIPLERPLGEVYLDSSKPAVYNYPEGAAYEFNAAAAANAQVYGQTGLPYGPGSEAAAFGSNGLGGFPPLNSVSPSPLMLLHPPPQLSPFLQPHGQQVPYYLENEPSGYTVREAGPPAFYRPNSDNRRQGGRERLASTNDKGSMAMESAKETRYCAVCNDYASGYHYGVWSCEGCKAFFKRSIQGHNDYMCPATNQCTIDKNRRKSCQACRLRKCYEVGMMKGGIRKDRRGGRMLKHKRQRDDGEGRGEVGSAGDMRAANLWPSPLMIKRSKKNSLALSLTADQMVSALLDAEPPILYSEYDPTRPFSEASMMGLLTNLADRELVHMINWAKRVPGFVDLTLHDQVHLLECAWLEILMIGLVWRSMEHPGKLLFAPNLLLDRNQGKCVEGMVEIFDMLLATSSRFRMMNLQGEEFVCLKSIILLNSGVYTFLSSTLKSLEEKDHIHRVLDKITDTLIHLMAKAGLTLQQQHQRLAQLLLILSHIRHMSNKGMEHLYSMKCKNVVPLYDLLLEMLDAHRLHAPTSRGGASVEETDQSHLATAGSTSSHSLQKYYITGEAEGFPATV
ERb SRC1 inh = inhibitors of ERβ-SRC1 coactivator interaction, primary screen, biochemical, TR-FRET, ERβ LBD, SRC-1 peptide; Estrogen receptor beta (Homo sapiens), Q92731; TR-FRET ER-beta LBD / SRC1-Cy5 peptide binding; receptor agonist-loaded with 1 µM estradiol; inhibition, % at 25.6 µM; actives 1.3% (n = 86,000);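 active = compounds whose percent inhibition of the receptor-coactivator binding signal exceeds about 50% in the single-dose screen, limit read from the data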;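 also: 0% = receptor plus peptide wells without compound and 100% = peptide-only wells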
sEH activator = soluble epoxide hydrolase activators, primary screen, biochemical, human sEH; purified human sEH enzymatic activity, activator screen; activation, % at 2 µM; actives 0.04% (n = 91,000); AID 717, 2007; in the data active = activation above about 37%
HIV Rev-RRE inh = HIV-1 Rev-RRE binding inhibitors, primary screen, biochemical, FRET, protein-RNA interaction | P05866 | Rev peptide-RRE RNA binding | inhibition, % at 8 µM | actives 0.79% (n = 97,000);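 active = inhibition above the screen-wide mean plus 3 SD, cut at about 35% in these data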;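 also: 0% = median DMSO wells and 100% = median Neomycin B control wells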
Target sequence (P05866 whole entry, looked up): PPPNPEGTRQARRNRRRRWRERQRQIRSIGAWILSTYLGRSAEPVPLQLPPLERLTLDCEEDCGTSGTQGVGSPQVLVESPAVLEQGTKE
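Material: labelled RRE RNA duplex and labelled Rev peptide / Buffer or medium: HEPES pH 7.5 salt buffer with EDTA / Compound dosing: single point, 8 µM final nominal compound concentration / Benchmarks: DMSO low control, neomycin B high control / Timing: 5 min preincubation and 15 min binding, 25 °C / Technique: FRET fluorescence readout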
sEH inh = soluble epoxide hydrolase inhibitors, primary screen, biochemical, human sEH | recombinant human sEH enzymatic activity assay | actives 0.34% (n = 91,000) | inhibition, % at 2 µM | AID 707, 2007; in the data active = inhibition above about 80%
ERa SRC1 pot = enhancers of ERα–SRC-1 coactivator binding, primary screen, biochemical, TR-FRET, ERα LBD, low estradiol | Estrogen receptor (Homo sapiens), P03372 | TR-FRET ERalpha-LBD/SRC-Cy5 coactivator binding, 2 h; 100 = basal binding, no effect | coactivator binding (% of control), % at 25.6 µM | actives 1.3% (n = 86,000); in the data active = activity above about 200%;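 also: binding measured in presence of low estradiol as agonist stimulus; 0% = peptide alone without receptor and 100% = receptor with peptide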
Active calls of the source: *; nt = no result shown; [ ] = dose if it differs, or a comment.

SMILES | ERa coact inh | ERb SRC1 inh | sEH activator | HIV Rev-RRE inh | sEH inh | ERa SRC1 pot
N#Cc1nc(-c2ccc(OCc3ccccc3)cc2)oc1N1CCC(C(N)=O)CC1 | 59*[fluorescence artefact?] | 44 | -6 | 8 | 5 | 250*[fluorescence artefact?]
O=c1[nH]c2ccc(Cl)cc2c(O)c1-c1ccccc1 | nt | nt | 0 | 0 | 3 | nt
C/C(N)=C(/C#N)C(=O)CSc1nnc(-c2ccc(OC(F)F)cc2)o1 | 56* | 62* | 7 | -4 | -5 | 58
C[C@]12CC[C@H]3C(=CCc4cc(O)ccc43)[C@@H]1CCC2=O | 16 | 13 | nt | nt | nt | 206*
CC(=O)NC12CC3CC(C1)CC(C(=O)OCC(=O)Nc1ncc(Cl)c(C)c1Cl)(C3)C2 | 74*[fluorescence artefact?] | 60* | nt | nt | nt | 49
CCCn1c(=S)[nH]c2cc(C(=O)N3CCCC(C(=O)OCC)C3)ccc2c1=O (configuration not stated) | 6 | -6 | -5 | 0 | 7 | 116
Cc1cc(SCC(=O)c2ccc3c(c2)OCO3)nc2ccccc12 | 16 | 4 | 6 | 13 | -4 | 441*[fluorescence artefact?]
Cc1c(C(c2ccc([N+](=O)[O-])cc2)c2c(C)n(C)n(-c3ccccc3)c2=O)c(=O)n(-c2ccccc2)n1C | nt | nt | 6 | -1 | -3 | nt
CC(C)N(Cc1nc(-c2ccccc2)no1)C(=O)c1ccc2c(c1)OCO2 | -1 | -4 | 8 | 8 | -5 | 109
O=C(CN(Cc1cccs1)C(=O)CSc1nnc(COc2ccccc2)o1)NC1CCCCC1 | -5 | -10 | 7 | 4 | -4 | 96
O=C(O)/C=C1\NC(=O)c2ccccc21 | nt | nt | 20 | 1 | -19 | nt
O=C(Cc1coc2cc3c(cc12)CCC3)OCc1cc(=O)n2c(n1)sc1ccccc12 | 76* | 72* | 9 | -6 | -7 | 136
COc1ccc(Br)cc1C(=O)Nc1ccccc1-c1ccccc1 | nt | nt | 4 | 10 | -6 | nt
Cc1ccc(-c2cc(-c3ccccc3)c3c(N)c(S(C)(=O)=O)sc3n2)cc1 | -1 | -9 | 17 | 10 | -18 | 169
CCOC(=O)c1sc(NC(=O)c2ccco2)nc1-c1ccccc1 | 6 | 8 | 16 | 9 | -17 | 271*[fluorescence artefact?]
O=C(Nc1ccc2oc(-c3cccnc3)nc2c1)c1ccco1 | 35 | 26 | 12 | 0 | -10 | 67
O=C(COc1ccc2c(c1)OCO2)Nc1ccc2c(c1)oc1ccccc12 | 51*[fluorescence artefact?] | 25 | -3 | 9 | 7 | 50
CCC(=O)Nc1nonc1-c1nc2ccccc2n1Cc1cccc2ccccc12 | 19 | 21 | -1 | 8 | 4 | 204*[fluorescence artefact?]
O=C(OCc1nnc(-c2ccccc2)o1)c1ccc(S(=O)(=O)NCc2ccco2)cc1 | 53*[fluorescence artefact?] | 49 | 12 | 10 | -11 | 110
Cc1ccc(-c2ccc(=O)n(CC(=O)NCCN3CCCCC3C)n2)cc1 (configuration not stated) | -3 | -9 | -16 | -1 | 16 | 158
CCSc1cnn(-c2ccccc2)c(=O)c1SCC | -6 | -10 | 2 | 4 | -6 | 109
O=C(Nc1ccccc1F)C1CCCN(S(=O)(=O)c2cccc3cccnc23)C1 (configuration not stated) | 3 | 53*[fluorescence artefact?] | nt | 5 | nt | 123
CN(C)S(=O)(=O)N1CCN(c2cccc(Cl)c2)CC1 | -3 | 2 | 12 | 3 | -15 | 98
Nc1ccc2oc3ccc(N)cc3c(=O)c2c1 | 33 | -7 | 23 | 37* | -22 | 25
O=C(Nc1ccncc1)c1cn(-c2ccccc2)nc1-c1cccs1 | 18 | 1 | -6 | 0 | 3 | 229*[fluorescence artefact?]
SMILES | ERa coact inh | ERb SRC1 inh | sEH activator | HIV Rev-RRE inh | sEH inh | ERa SRC1 pot
N#CCSc1nnc(-c2cccnc2)n1-c1ccccc1 | -14 | -3 | 29 | 6 | -30 | 115
Cc1ccc(C(=O)Nc2nc(-c3cccnc3)cs2)o1 | 48 | 51* | -10 | 2 | 13 | 59
COc1ccc(S(=O)(=O)Nc2cc(C)on2)cc1OC | -1 | -9 | 2 | 7 | -4 | 109
O=C(CSc1nn(-c2ccc(F)cc2)c(=S)s1)NC(=O)NCc1ccco1 | 67*[fluorescence artefact?] | 47 | -11 | 12 | 13 | 72
Clc1ccccc1-c1nnc2sc(-c3ccc4c(c3)OCO4)nn12 | 6 | 2 | 16 | 9 | -16 | 111
CCOc1ccccc1CNC(=O)Cn1c(=O)oc2ccccc21 | 8 | 55*[fluorescence artefact?] | -7 | 0 | 6 | 90
CCOCCCNC(=O)c1c(-c2ccccc2)noc1C | -7 | -4 | 7 | 7 | -5 | 113
O=C(Cc1cccs1)Nc1ccccn1 | 56* | 55* | 17 | 10 | -13 | 72
O=C(NCCc1ccccc1)c1ccc(=O)oc1 | -18 | 1 | -2 | 3 | 3 | 120
CNc1nnc(-c2cc3cc(Cl)ccc3oc2=O)s1 | 66* | 49 | -12 | 79* | 7 | 183
CCCCSc1nc2c(cnn2-c2ccc(F)cc2)c(=O)[nH]1 | 28 | 32 | 2 | 8 | -3 | 209*[fluorescence artefact?]
O=C(NCCN1C(=O)C2C3C=CC(C3)C2C1=O)N1CCOCC1 (configuration not stated) | -5 | -4 | -5 | 5 | 5 | 115
COc1ccc(C2CC(c3c(-c4ccccc4)c4cc(Cl)ccc4[nH]c3=O)=NN2S(C)(=O)=O)cc1OC (configuration not stated) | 69* | 43 | 2 | -5 | 2 | 131
Nc1[nH]n(-c2ccccc2)c(=O)c1N=Nc1ccccc1[N+](=O)[O-] | 88*[fluorescence artefact?] | 52* | 5 | 6 | -8 | 9
CC(=O)N=c1sc2nc3ccccc3nc2n1N(C(C)=O)C(C)=O | 45 | 45 | nt | nt | nt | 34
Cc1ccc2nc(N3CCN(S(=O)(=O)c4ccc5c(c4)OCCO5)CC3)c(C#N)cc2c1 | 49 | 56*[fluorescence artefact?] | 2 | 9 | -3 | 258*[fluorescence artefact?]
COc1cc2cc(C(c3nnnn3C3CCCC3)N3CCc4ccccc43)c(=O)[nH]c2cc1OC (configuration not stated) | 50* | 33 | -7 | -1 | 6 | 216*[fluorescence artefact?]
CC(=O)N1CCN2C(=O)C1CCCC(=O)c1cc(C)ccc12 (configuration not stated) | -6 | -4 | 0 | 2 | 2 | 98
COc1cc2c(C#N)c(N3CCCCC3)nc(N)c2c(N)n1 | 14 | 5 | -7 | 28 | 8 | 103
CSc1cc(-c2ccccc2)n(Cc2c(Cl)cccc2Cl)c(=O)c1C#N | 8 | 2 | 11 | 6 | -12 | 116
CC(C)c1nc2oc3c(NCc4cccnc4)ncnc3c2c2c1CCC2 | -10 | 16 | nt | nt | nt | 515*[fluorescence artefact?]
CC(C)C(O)P(=O)(OCc1ccccc1)c1ccc(N(C)C)cc1 (configuration not stated) | 52*[fluorescence artefact?] | 16 | -2 | 3 | 0 | 51
COc1ccc(CC(=O)OCC(=O)Nc2ncc(Cl)cc2Cl)cc1 | 52*[fluorescence artefact?] | 43 | -11 | 5 | 11 | 53

Screening results from PubChem BioAssay.
